A short description of data set [1]: Binding affinity to Triton-X 100 assessed as intra-molecular saturation transfer at 100 uM at 6.61 ppm by STD spectra analysis. The essentials:
(§1)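 STD NMR, saturation by a train of 40 Gaussian pulses of 50 ms each; selective on-resonance irradiation at the stated ppm (TX at 7.48 ppm), off-resonance at 30 ppm, interleaved and subtracted by phase cycling. 32K points, 16 ppm width centred at 4.7 ppm, 256 scans, 16 dummy scans, 0.1 s recycle delay (~15 min); 3 Hz exponential line broadening.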

Data set [2] addresses T1, Rap guanine nucleotide exchange factor 3 (Homo sapiens) (UniProt O95398).
T1 sequence (whole entry): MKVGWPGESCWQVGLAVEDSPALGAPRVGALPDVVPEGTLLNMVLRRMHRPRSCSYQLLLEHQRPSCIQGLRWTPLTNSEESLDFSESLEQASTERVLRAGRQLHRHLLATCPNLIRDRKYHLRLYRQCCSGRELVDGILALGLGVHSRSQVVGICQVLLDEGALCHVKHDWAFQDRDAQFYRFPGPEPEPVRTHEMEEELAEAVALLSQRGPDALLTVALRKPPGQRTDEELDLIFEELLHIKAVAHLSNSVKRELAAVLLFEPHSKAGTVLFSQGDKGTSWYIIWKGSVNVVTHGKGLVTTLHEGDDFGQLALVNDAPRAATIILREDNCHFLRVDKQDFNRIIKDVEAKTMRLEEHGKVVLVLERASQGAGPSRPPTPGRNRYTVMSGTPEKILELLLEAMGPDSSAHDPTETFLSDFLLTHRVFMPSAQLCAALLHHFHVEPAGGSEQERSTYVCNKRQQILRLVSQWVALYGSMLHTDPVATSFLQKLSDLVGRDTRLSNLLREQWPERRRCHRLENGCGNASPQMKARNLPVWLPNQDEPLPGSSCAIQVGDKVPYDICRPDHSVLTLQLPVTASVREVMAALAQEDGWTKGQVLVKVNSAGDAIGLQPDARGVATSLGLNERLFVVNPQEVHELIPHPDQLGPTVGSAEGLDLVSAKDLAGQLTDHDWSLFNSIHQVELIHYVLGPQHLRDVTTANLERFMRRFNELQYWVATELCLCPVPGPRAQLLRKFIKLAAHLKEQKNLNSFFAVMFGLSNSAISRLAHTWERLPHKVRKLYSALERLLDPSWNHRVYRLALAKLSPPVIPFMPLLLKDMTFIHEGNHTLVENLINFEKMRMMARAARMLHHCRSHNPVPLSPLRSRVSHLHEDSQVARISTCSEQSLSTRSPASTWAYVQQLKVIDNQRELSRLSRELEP
Nature of the data set: Binding affinity to human EPAC1 cAMP binding domain (149 to 318 residues) assessed as increase in peak intensity in presence of human serum albumin by [15N-1H]HSQC spectroscopic analysis relative to control.

Data set [3] in a line: Aggregation property of the compound assessed as change in saturation transfer at 100 uM irradiated at 6.61 ppm by STD NMR spectra analysis. Type of data set: physicochemical. The essentials:
as §1

A short description of data set [4]: Aggregation property of the compound assessed as change in chemical shift by 1H-NMR analysis. Type of data set: physicochemical. In outline: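 Line widths, chemical shifts and peak intensities tracked; CAC taken as the concentration where intensities deviate from linear dependence, or, for line width, the minimal concentration that increases peak width.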

The source made the active and inactive calls. No cut-off for these calls is given here.

As for `CC(C)(C)c1cc(C(=O)/C(C#N)=N/Nc2cccc(Cl)c2)no1`, the result in data set [1] was Active. In addition, the Activity was 30 to 40% in data set [2], “Not Active” in data set [3] and “Not Active” in data set [4].

The record behind these values is ChEMBL document CHEMBL4396878, “Mechanisms of Specific versus Nonspecific Interactions of Aggregation-Prone Inhibitors and Attenuators” (J Med Chem, 2019).
